Measurements as given in ChEMBL document CHEMBL5058577, “EUbOPEN Chemogenomics Library 2 (Multiplex)” (2022).

Tested on: U2OS
Test: Multiplex assay against U2OS
Assay type: toxicity, cell-based
Settings: human
Procedure, shortened: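 On a CQ1 microscope at 37°C and 5% CO2, live cells were imaged after compound addition. They had been stained at seeding with Hoechst33342, BioTracker Green Microtubule Cytoskeleton Dye, MitoTracker Red and Annexin V Alexa Fluor 680. CellPathfinder machine-learning gating assigned cells to Hoechst high-intensity objects or normal cells, normal cells to healthy, pyknosed or fragmented nuclei, and pyknosed cells to mitotic or apoptotic. Tubulin, mitochondrial-mass and membrane-permeability phenotypes are per cents of healthy-nucleus cells.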

[1] = 12 h, 1 µM, compound concentration 1 uM, replicate 1
[2] = 12 h, 1 µM, compound concentration 1 uM, replicate 2
[3] = 12 h, 10 µM, compound concentration 10 uM, replicate 1
[4] = 12 h, 10 µM, compound concentration 10 uM, replicate 2
[5] = 24 h, 1 µM, compound concentration 1 uM, replicate 1
[6] = 24 h, 1 µM, compound concentration 1 uM, replicate 2
[7] = 24 h, 10 µM, compound concentration 10 uM, replicate 1
[8] = 24 h, 10 µM, compound concentration 10 uM, replicate 2
[9] = 48 h, 1 µM, compound concentration 1 uM, replicate 1
[10] = 48 h, 1 µM, compound concentration 1 uM, replicate 2
[11] = 48 h, 10 µM, compound concentration 10 uM, replicate 1
[12] = 48 h, 10 µM, compound concentration 10 uM, replicate 2

## Nc1nc(CC(=O)Nc2ccc(CCNC[C@H](O)c3ccccc3)cc2)cs1 [MIRABEGRON]
[1]
  Population Apoptotic (%): 86%
  Population Fragmented Nuclei (%): 24%
  Population Healthy Nuclei (%): 62%
  Population Hoechst High Intensity Objects (%): 1%
  Population Membrane Permeable-Phenotype (%): 6%
  Population Mitochondria Different-Phenotype (%): 3%
  Population Mitotic Cells (%): 13%
  Population Normal (%): 98%
  Population Pyknosed Nuclei (%): 12%
  Population Tubulin-Different-Phenotype (%): 4%
  Total Cell Count: 240
[2]
  Population Apoptotic (%): 100%
  Population Fragmented Nuclei (%): 13%
  Population Healthy Nuclei (%): 74%
  Population Hoechst High Intensity Objects (%): 0%
  Population Membrane Permeable-Phenotype (%): 5%
  Population Mitochondria Different-Phenotype (%): 2%
  Population Mitotic Cells (%): 0%
  Population Normal (%): 99%
  Population Tubulin-Different-Phenotype (%): 5%
  Total Cell Count: 107
[3]
  Population Apoptotic (%): 86%
  Population Fragmented Nuclei (%): 18%
  Population Healthy Nuclei (%): 70%
  Population Hoechst High Intensity Objects (%): 1%
  Population Membrane Permeable-Phenotype (%): 6%
  Population Mitochondria Different-Phenotype (%): 2%
  Population Mitotic Cells (%): 13%
  Population Normal (%): 98%
  Population Pyknosed Nuclei (%): 11%
  Population Tubulin-Different-Phenotype (%): 4%
  Total Cell Count: 319
[4]
  Population Apoptotic (%): 66%
  Population Fragmented Nuclei (%): 21%
  Population Healthy Nuclei (%): 71%
  Population Hoechst High Intensity Objects (%): 0%
  Population Membrane Permeable-Phenotype (%): 7%
  Population Mitochondria Different-Phenotype (%): 3%
  Population Mitotic Cells (%): 33%
  Population Normal (%): 99%
  Population Pyknosed Nuclei (%): 6%
  Population Tubulin-Different-Phenotype (%): 1%
  Total Cell Count: 136
[5]
  Population Apoptotic (%): 82%
  Population Fragmented Nuclei (%): 21%
  Population Healthy Nuclei (%): 70%
  Population Hoechst High Intensity Objects (%): 2%
  Population Membrane Permeable-Phenotype (%): 4%
  Population Mitochondria Different-Phenotype (%): 2%
  Population Mitotic Cells (%): 17%
  Population Normal (%): 97%
  Population Pyknosed Nuclei (%): 8%
  Population Tubulin-Different-Phenotype (%): 3%
  Total Cell Count: 289
[6]
  Population Apoptotic (%): 58%
  Population Fragmented Nuclei (%): 11%
  Population Healthy Nuclei (%): 79%
  Population Hoechst High Intensity Objects (%): 0%
  Population Membrane Permeable-Phenotype (%): 9%
  Population Mitochondria Different-Phenotype (%): 3%
  Population Mitotic Cells (%): 41%
  Population Normal (%): 99%
  Population Pyknosed Nuclei (%): 9%
  Population Tubulin-Different-Phenotype (%): 7%
  Total Cell Count: 125
[7]
  Population Apoptotic (%): 86%
  Population Fragmented Nuclei (%): 17%
  Population Healthy Nuclei (%): 75%
  Population Hoechst High Intensity Objects (%): 1%
  Population Membrane Permeable-Phenotype (%): 5%
  Population Mitochondria Different-Phenotype (%): 3%
  Population Mitotic Cells (%): 13%
  Population Normal (%): 98%
  Population Pyknosed Nuclei (%): 7%
  Population Tubulin-Different-Phenotype (%): 3%
  Total Cell Count: 405
[8]
  Population Apoptotic (%): 76%
  Population Fragmented Nuclei (%): 20%
  Population Healthy Nuclei (%): 71%
  Population Membrane Permeable-Phenotype (%): 9%
  Population Mitochondria Different-Phenotype (%): 5%
  Population Mitotic Cells (%): 23%
  Population Tubulin-Different-Phenotype (%): 4%
  Total Cell Count: 167
[9]
  Population Apoptotic (%): 84%
  Population Fragmented Nuclei (%): 17%
  Population Healthy Nuclei (%): 72%
  Population Hoechst High Intensity Objects (%): 2%
  Population Membrane Permeable-Phenotype (%): 4%
  Population Mitochondria Different-Phenotype (%): 3%
  Population Mitotic Cells (%): 15%
  Population Normal (%): 97%
  Population Pyknosed Nuclei (%): 9%
  Population Tubulin-Different-Phenotype (%): 3%
  Total Cell Count: 394
[10]
  Population Apoptotic (%): 78%
  Population Fragmented Nuclei (%): 12%
  Population Healthy Nuclei (%): 74%
  Population Membrane Permeable-Phenotype (%): 8%
  Population Mitotic Cells (%): 21%
  Population Pyknosed Nuclei (%): 13%
  Population Tubulin-Different-Phenotype (%): 7%
  Total Cell Count: 179
[11]
  Population Apoptotic (%): 87%
  Population Fragmented Nuclei (%): 14%
  Population Healthy Nuclei (%): 74%
  Population Hoechst High Intensity Objects (%): 2%
  Population Membrane Permeable-Phenotype (%): 5%
  Population Mitochondria Different-Phenotype (%): 2%
  Population Mitotic Cells (%): 12%
  Population Normal (%): 97%
  Population Pyknosed Nuclei (%): 10%
  Population Tubulin-Different-Phenotype (%): 2%
  Total Cell Count: 534
[12]
  Population Apoptotic (%): 70%
  Population Healthy Nuclei (%): 78%
  Population Membrane Permeable-Phenotype (%): 3%
  Population Mitochondria Different-Phenotype (%): 3%
  Population Mitotic Cells (%): 29%
  Population Pyknosed Nuclei (%): 7%
  Population Tubulin-Different-Phenotype (%): 1%
  Total Cell Count: 232
